These results are taken from ChEMBL document CHEMBL1154183, “Structure-based optimization of potent and selective inhibitors of the tyrosine kinase erythropoietin producing human hepatocellular carcinoma receptor B4 (EphB4)” (J Med Chem, 2009).

The target of test [1] is Ephrin type-B receptor 6 (Homo sapiens) (UniProt O15197). Description: Binding affinity to EPHB6 assessed as percentage of kinase remaining bound to the bead at 1 uM by T7 phage display based binding assay. A digest of the protocol:
(§1)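 Competition binding assay run by a contract lab. Each kinase was expressed as a fusion to T7 phage, full-length for small kinases and catalytic domain for large ones. Phage were mixed with an immobilized known kinase inhibitor on streptavidin magnetic beads and with test compound at a single 1 μM. Kinase/phage still bound to the beads was quantified by qPCR and expressed as % of DMSO control.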

The target of test [2] is TGF-beta receptor type-2 (Homo sapiens) (UniProt P37173). Briefly: Binding affinity to TGFBR2 assessed as percentage of kinase remaining bound to the bead at 1 uM by T7 phage display based binding assay. A digest of the protocol:
as §1

The target of test [3] is Serine/threonine-protein kinase N2 (Homo sapiens) (UniProt Q16513). Briefly: Inhibition of PRK2 assessed as remaining enzyme activity at 1 uM relative to DMSO.
Chain of Serine/threonine-protein kinase N2 (Homo sapiens) (Q16513 whole entry, looked up): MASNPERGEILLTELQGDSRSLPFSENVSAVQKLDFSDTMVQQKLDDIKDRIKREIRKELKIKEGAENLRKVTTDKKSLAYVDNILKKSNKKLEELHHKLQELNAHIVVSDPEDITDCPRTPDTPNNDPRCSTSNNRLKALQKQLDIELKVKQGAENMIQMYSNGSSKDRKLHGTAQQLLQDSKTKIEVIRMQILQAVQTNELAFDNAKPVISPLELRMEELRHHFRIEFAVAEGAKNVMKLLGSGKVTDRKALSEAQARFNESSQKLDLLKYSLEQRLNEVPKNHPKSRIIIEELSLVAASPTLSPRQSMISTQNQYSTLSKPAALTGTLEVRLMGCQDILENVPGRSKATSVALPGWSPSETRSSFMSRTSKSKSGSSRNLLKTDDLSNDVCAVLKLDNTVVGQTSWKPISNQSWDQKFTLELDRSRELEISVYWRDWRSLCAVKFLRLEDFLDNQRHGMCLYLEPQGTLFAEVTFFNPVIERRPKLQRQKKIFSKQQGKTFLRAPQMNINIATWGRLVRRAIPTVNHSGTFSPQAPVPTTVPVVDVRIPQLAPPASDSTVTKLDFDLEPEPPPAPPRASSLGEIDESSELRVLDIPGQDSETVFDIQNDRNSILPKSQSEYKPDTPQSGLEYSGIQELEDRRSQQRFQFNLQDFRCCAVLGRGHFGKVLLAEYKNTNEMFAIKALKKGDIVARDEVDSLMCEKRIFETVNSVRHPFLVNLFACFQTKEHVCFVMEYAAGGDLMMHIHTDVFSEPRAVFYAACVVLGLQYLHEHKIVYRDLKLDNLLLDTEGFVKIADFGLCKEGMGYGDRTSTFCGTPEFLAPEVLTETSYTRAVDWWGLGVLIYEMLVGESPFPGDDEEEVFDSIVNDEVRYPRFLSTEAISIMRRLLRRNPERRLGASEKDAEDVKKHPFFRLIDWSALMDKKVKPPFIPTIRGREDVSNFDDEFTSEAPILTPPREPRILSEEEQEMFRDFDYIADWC
For test [4], the target named is NUAK family SNF1-like kinase 1 (Homo sapiens) (UniProt O60285). Description: Inhibition of NUAK1 assessed as remaining enzyme activity at 1 uM relative to DMSO. A digest of the protocol: (§2)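 Radiometric kinase assay run robotically at room temperature for 30 min. Contained 10 mM magnesium acetate and [γ-33P]ATP (800 cpm/pmol) at 5, 20 or 50 μM, chosen per kinase to be at or below its ATP Km. Reactions were started with MgATP, stopped with orthophosphoric acid and spotted onto P81 filters. Result is mean % activity of duplicates at one inhibitor concentration versus DMSO control.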

Test [5] has as its target Protein kinase C alpha type (Homo sapiens) (UniProt P17252). Description: Inhibition of PKCalpha assessed as remaining enzyme activity at 1 uM relative to DMSO.
Test [6] deals with Tyrosine-protein kinase Srms (Homo sapiens) (UniProt Q9H3Y6). Description: Binding affinity to SRMS assessed as percentage of kinase remaining bound to the bead at 1 uM by T7 phage display based binding assay. A digest of the protocol: as §1
The next test has as its target Ephrin type-A receptor 7 (Homo sapiens, UniProt Q15375). Description: Inhibition of EphA7 by [gamma33-P]ATP based assay. In short, it runs like this: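 Radiometric [γ-33P]ATP kinase assay against Eph kinases, following a protocol similar to the Mg-acetate/MgATP filter-binding method.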
The target in test [7] is Serine/threonine-protein kinase D1 (Homo sapiens) (UniProt Q15139). Briefly: Inhibition of PKD1 assessed as remaining enzyme activity at 1 uM relative to DMSO.
Chain of Serine/threonine-protein kinase D1 (Homo sapiens) (Q15139 whole entry): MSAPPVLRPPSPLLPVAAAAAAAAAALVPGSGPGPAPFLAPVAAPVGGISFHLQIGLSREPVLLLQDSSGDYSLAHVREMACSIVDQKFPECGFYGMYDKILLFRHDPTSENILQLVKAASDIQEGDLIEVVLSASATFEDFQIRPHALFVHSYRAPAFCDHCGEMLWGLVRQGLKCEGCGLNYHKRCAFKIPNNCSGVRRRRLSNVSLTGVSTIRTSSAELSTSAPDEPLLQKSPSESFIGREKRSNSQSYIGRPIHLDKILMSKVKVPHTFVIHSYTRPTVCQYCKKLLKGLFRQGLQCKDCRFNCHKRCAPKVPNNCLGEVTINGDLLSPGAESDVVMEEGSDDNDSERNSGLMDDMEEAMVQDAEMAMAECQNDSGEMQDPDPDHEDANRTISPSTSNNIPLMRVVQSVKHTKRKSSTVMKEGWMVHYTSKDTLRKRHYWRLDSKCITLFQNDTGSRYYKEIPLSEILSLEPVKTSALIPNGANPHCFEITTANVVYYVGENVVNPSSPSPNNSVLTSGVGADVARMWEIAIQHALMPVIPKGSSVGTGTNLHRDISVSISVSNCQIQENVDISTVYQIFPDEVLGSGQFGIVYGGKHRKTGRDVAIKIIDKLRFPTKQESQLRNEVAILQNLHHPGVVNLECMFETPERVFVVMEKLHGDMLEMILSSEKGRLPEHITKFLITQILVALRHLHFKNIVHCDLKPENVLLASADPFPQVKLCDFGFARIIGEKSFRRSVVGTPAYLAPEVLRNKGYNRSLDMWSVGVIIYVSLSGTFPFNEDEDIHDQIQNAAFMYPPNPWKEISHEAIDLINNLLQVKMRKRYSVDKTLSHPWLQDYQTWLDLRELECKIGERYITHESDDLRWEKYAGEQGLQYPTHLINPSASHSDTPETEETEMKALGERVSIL
For test [8], the target named is Tyrosine-protein kinase Fyn (Homo sapiens) (UniProt P06241). Description: Binding affinity to FYN assessed as percentage of kinase remaining bound to the bead at 1 uM by T7 phage display based binding assay. In short, it runs like this: as §1
For test [9], the target named is Ribosomal protein S6 kinase alpha-5 (Homo sapiens) (UniProt O75582). Briefly: Inhibition of MSK1 assessed as remaining enzyme activity at 1 uM relative to DMSO. A digest of the protocol: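 Radiometric kinase assay run robotically at room temperature for 30 min, linear in time and enzyme. Conditions: 10 mM magnesium acetate, [γ-33P]ATP (800 cpm/pmol) at 5, 20 or 50 μM per kinase, at or below its ATP Km. Started with MgATP and stopped with orthophosphoric acid, then spotted on P81 filters. Reported as mean % activity of duplicates versus DMSO controls.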

The target of test [10] is Epithelial discoidin domain-containing receptor 1 (Homo sapiens) (UniProt Q08345). Description: Binding affinity to DDR1 assessed as percentage of kinase remaining bound to the bead at 1 uM by T7 phage display based binding assay. In short, it runs like this:
as §1

Test [11] addresses Mitogen-activated protein kinase 13 (Homo sapiens) (UniProt O15264). Briefly: Inhibition of p38delta assessed as remaining enzyme activity at 1 uM relative to DMSO.
Test [12] concerns the target Misshapen-like kinase 1 (Homo sapiens) (UniProt Q8N4C8). Description: Inhibition of MINK1 assessed as remaining enzyme activity at 1 uM relative to DMSO. In short, it runs like this:
as §2

Test [13] deals with Ribosomal protein S6 kinase beta-1 (Homo sapiens) (UniProt P23443). Description: Inhibition of S6K1 assessed as remaining enzyme activity at 1 uM relative to DMSO.
Chain of Ribosomal protein S6 kinase beta-1 (Homo sapiens) (P23443 whole entry, looked up): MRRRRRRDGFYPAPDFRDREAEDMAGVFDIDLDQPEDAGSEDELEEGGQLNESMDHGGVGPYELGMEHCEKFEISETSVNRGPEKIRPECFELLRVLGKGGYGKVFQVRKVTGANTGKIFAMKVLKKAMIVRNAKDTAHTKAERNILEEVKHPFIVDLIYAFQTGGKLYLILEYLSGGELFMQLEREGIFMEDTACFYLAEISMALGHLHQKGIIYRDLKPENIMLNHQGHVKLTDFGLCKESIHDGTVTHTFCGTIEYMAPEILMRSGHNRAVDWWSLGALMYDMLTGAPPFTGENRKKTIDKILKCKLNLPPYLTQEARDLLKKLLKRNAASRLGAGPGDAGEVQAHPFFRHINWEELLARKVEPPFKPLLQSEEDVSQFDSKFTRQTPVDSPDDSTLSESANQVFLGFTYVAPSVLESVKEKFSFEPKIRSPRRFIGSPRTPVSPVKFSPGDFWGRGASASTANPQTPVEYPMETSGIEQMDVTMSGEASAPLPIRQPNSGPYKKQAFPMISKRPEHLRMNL
Test [14] deals with Mitogen-activated protein kinase 9 (Homo sapiens) (UniProt P45984). Description: Inhibition of JNK2 assessed as remaining enzyme activity at 1 uM relative to DMSO. A digest of the protocol:
(§3)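 Dundee kinase panel, radiometric: [γ-33P]ATP (800 cpm/pmol) at 5, 20 or 50 μM, at or below each kinase's ATP Km; 10 mM magnesium acetate; robotic, room temperature, 30 min. Reactions started with MgATP, stopped with orthophosphoric acid, spotted onto P81 filters. Inhibitor tested at a single concentration; mean % activity of duplicates relative to DMSO control.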

For test [15], the target named is Serine/threonine-protein kinase NLK (Homo sapiens) (UniProt Q9UBE8). Briefly: Binding affinity to NLK assessed as percentage of kinase remaining bound to the bead at 1 uM by T7 phage display based binding assay. A digest of the protocol: as §1
Test [16] addresses LIM domain kinase 1 (Homo sapiens) (UniProt P53667). Description: Binding affinity to LIMK1 assessed as percentage of kinase remaining bound to the bead at 1 uM by T7 phage display based binding assay. In short, it runs like this:
as §1

The target of test [17] is Tyrosine-protein kinase CSK (Homo sapiens) (UniProt P41240). Description: Inhibition of CSK assessed as remaining enzyme activity at 3 uM relative to DMSO. In short, it runs like this: as §3
For test [18], the target named is Mitogen-activated protein kinase 13 (Homo sapiens) (UniProt O15264). Briefly: Inhibition of p38delta assessed as remaining enzyme activity at 3 uM relative to DMSO.
Chain of Mitogen-activated protein kinase 13 (Homo sapiens) (O15264 whole entry): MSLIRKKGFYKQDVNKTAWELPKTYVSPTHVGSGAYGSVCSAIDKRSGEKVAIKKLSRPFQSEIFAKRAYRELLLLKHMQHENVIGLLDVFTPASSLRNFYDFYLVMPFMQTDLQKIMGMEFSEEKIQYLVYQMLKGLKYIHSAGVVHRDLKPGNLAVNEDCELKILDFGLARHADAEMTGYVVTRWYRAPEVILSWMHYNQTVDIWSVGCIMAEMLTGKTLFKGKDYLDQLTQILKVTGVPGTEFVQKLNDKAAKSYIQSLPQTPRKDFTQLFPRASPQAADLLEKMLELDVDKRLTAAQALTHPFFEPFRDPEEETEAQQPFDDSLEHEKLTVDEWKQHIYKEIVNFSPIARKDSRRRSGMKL
Test [19] deals with Insulin receptor-related protein (Homo sapiens) (UniProt P14616). Briefly: Inhibition of IRR assessed as remaining enzyme activity at 3 uM relative to DMSO. In short, it runs like this: as §3
Test [20] concerns the target Fibroblast growth factor receptor 1 (Homo sapiens) (UniProt P11362). Description: Inhibition of FGF-R1 assessed as remaining enzyme activity at 3 uM relative to DMSO. In short, it runs like this: as §3
In test [21] the target is Serine/threonine-protein kinase N2 (Homo sapiens) (UniProt Q16513). Briefly: Inhibition of PRK2 assessed as remaining enzyme activity at 3 uM relative to DMSO.
Test [22] in a line: Inhibition of CK2 assessed as remaining enzyme activity at 3 uM relative to DMSO. In short, it runs like this: as §3
The target in test [23] is Mitogen-activated protein kinase 12 (Homo sapiens) (UniProt P53778). Description: Inhibition of p38-gamma assessed as remaining enzyme activity at 3 uM relative to DMSO.
Test [24] addresses Ribosomal protein S6 kinase beta-1 (Homo sapiens) (UniProt P23443). Briefly: Inhibition of S6K1 assessed as remaining enzyme activity at 3 uM relative to DMSO.
In test [25] the target is Mitogen-activated protein kinase 8 (Homo sapiens) (UniProt P45983). Briefly: Inhibition of JNK1 assessed as remaining enzyme activity at 3 uM relative to DMSO. In short, it runs like this:
as §3

In test [26] the target is Serine/threonine-protein kinase STK11 (Homo sapiens) (UniProt Q15831). Briefly: Inhibition of LKB1 assessed as remaining enzyme activity at 3 uM relative to DMSO. A digest of the protocol: as §2
Test [27] addresses Eukaryotic elongation factor 2 kinase (Homo sapiens) (UniProt O00418). Briefly: Inhibition of EF2K assessed as remaining enzyme activity at 3 uM relative to DMSO. In short, it runs like this: as §3
Test [28] is described as follows: Inhibition of PHK assessed as remaining enzyme activity at 3 uM relative to DMSO. In short, it runs like this: as §2
Test [29] addresses Serine/threonine-protein kinase PAK 5 (Homo sapiens) (UniProt Q9P286). Description: Inhibition of PAK5 assessed as remaining enzyme activity at 3 uM relative to DMSO. A digest of the protocol: as §2

Chain of Serine/threonine-protein kinase PAK 5 (Homo sapiens) (Q9P286 whole entry, looked up): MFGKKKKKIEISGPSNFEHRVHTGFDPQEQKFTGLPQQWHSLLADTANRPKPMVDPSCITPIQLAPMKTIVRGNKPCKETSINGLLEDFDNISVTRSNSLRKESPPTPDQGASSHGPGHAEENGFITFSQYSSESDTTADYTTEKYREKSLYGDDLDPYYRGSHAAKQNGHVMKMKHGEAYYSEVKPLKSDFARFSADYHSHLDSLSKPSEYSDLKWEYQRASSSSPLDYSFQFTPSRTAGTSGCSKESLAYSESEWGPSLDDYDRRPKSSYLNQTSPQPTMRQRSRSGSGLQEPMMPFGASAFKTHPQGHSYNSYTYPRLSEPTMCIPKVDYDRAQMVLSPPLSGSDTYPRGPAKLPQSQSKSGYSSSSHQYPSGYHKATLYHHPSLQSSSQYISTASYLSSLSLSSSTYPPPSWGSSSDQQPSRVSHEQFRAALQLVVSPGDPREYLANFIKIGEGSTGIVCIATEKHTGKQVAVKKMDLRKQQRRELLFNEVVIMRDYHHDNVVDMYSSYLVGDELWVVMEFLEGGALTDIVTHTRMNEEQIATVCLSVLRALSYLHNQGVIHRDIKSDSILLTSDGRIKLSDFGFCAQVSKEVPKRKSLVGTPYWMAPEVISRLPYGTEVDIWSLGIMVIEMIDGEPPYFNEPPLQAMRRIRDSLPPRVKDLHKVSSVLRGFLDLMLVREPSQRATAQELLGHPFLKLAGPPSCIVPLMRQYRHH
Chain of Misshapen-like kinase 1 (Homo sapiens) (Q8N4C8 whole entry, looked up): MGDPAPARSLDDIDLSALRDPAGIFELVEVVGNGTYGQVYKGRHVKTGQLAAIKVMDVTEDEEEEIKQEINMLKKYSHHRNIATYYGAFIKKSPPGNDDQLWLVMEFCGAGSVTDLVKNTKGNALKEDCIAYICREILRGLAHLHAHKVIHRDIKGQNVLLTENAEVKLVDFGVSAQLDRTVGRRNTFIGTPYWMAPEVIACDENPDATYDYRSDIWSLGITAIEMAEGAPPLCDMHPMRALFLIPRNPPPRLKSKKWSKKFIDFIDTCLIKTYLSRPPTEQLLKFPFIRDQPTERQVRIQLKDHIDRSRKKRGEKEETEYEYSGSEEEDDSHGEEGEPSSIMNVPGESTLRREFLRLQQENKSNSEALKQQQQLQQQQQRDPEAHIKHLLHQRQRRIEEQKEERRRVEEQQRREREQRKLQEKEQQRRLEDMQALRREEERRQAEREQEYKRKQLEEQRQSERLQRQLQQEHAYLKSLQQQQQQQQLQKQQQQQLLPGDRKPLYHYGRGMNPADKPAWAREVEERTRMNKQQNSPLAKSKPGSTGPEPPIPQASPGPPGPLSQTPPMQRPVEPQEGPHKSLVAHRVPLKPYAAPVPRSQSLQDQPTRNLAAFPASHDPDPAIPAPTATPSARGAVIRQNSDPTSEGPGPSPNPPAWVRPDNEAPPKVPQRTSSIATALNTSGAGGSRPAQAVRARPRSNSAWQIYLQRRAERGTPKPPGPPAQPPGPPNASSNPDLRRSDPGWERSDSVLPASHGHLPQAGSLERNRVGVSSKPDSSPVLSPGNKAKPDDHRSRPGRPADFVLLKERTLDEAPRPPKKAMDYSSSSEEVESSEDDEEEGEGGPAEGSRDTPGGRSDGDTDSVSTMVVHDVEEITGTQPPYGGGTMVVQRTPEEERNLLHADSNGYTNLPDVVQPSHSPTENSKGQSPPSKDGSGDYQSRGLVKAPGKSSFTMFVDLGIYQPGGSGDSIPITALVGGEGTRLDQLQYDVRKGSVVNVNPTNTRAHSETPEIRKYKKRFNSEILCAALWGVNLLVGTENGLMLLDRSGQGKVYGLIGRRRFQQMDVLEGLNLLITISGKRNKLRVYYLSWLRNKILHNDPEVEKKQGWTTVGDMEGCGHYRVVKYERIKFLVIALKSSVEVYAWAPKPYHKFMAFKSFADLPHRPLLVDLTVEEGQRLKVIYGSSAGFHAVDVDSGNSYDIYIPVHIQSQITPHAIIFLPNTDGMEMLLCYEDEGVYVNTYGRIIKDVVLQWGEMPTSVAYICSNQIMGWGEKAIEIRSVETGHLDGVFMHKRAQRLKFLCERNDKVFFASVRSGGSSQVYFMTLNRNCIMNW

For the compound `COc1ccccc1-n1c(-c2cc(O)ccc2C)cn2c3c(=O)[nH]c(=O)n(C)c3nc12`, the Activity came out at 32% in test [1]; 2.4% in test [2]; 93% in [3]; 133% in [4]; 92% in [5]; 18% in [6]. In addition, the Activity in test [7] was 92%; in test [8], 0.25%; in test [9], 95%; in test [10], 1.4%; in test [11], 86%; in test [12] it was 102%. Further, the Activity worked out at 77% in test [13], 94% in test [14], 83% in [15] and 83% in test [16]. In addition, at Ephrin type-A receptor 7, the half-maximal inhibitory concentration (IC50) (in general, the point on the concentration scale where inhibition reaches its midpoint) amounted to 1120 nM.
For the compound `COc1ccccc1-n1c(-c2ccccc2C)cn2c3c(=O)[nH]c(=O)n(C)c3nc12`, the Activity in test [17] turned out to be 72%; in test [18], 94%; in test [19], 110%; in test [20], 90%; in [21] it was 95%; in [22], 85%. For the same compound, the Activity in test [23] came to 92%; in test [24], 98%; in test [25], 106%; in test [26], 89%; in test [27], 93%; in [28] it was 92%. The Activity in test [29] amounted to 94%.
